The results in this text go back to ChEMBL document CHEMBL1146638, “Chemical basis for the biological activity of imexon and related cyanoaziridines” (J Med Chem, 2004).

The structures appear in SMILES notation. Several values for one entry are separate records, joined by “and”; a condition that tells them apart may be missing. Equal entries are not always repeated.

For orientation: IC50 means the concentration that gives 50% inhibition.

In assay [1] the test system is L1210. The experiment in a line: Cytotoxicity against sensitive L1210 murine leukemia cells by MTT assay. The assay is classed as functional, cell-based, Mus musculus. The essentials: (§1)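 Murine L1210 leukemia cells, drug-sensitive and multidrug-resistant (MDR) sublines, tested in culture. Viability read by MTT assay. Values reported as IC50 in µM.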
Assay [2] has as its system L1210. The experiment in a line: Cytotoxicity against multidrug resistant (MDR) L1210 murine leukemia cells by MTT assay. The assay is classed as functional, cell-based, Mus musculus. The procedure, abridged:
as §1
On the technique in general: Tetrazolium dyes change colour on reduction, which living cells bring about.

The subject of the next assay is RPMI-8226. In words: Cytotoxicity against sensitive human myeloma 8226/S cells by MTT assay.

On to `CNC(=O)N1CC1C1=NC(C(=O)O)CS1` (stereo not drawn), for which the IC50 with L1210 [1] (Mus musculus, L1210) is above 500 µM; with L1210 [2] (Mus musculus, L1210), above 500 µM.
Consider `C[N+](C)(C)C(CSCC(C#N)NC(=O)Nc1ccccc1)C(=O)[O-]` (stereo not drawn), for which the half-maximal inhibitory concentration (IC50) in the assay with RPMI-8226 was 44.9 µM; in the assay on L1210 [1] (Mus musculus, L1210), 73.9 µM; in the assay on L1210 [2] (Mus musculus, L1210), above 500 µM.
Taken in the same sequence, the figures for `CC(=O)NC(CSCC1NC(=O)NC1=O)C(=O)O` (stereo not drawn) were 56.3 µM, 73.7 µM and 116 µM.
In the case of `N#CC1CN1` (stereo not drawn), the half-maximal inhibitory concentration (IC50) with L1210 [1] (Mus musculus, L1210) is above 500 µM; in the assay with L1210 [2] (Mus musculus, L1210), above 500 µM.
Take `O=C(O)C1CSC(C2CN2)=N1` (stereo not drawn): the 50% inhibitory concentration (IC50) was above 500 µM in the assay on L1210 [1] (Mus musculus, L1210) and above 500 µM in the assay with L1210 [2] (Mus musculus, L1210).
`CNC(=O)N1CC1C#N` (stereo not drawn): the IC50 was 15.5 µM in the assay on RPMI-8226; 25.1 µM in the assay on L1210 [1] (Mus musculus, L1210); 36.7 µM with L1210 [2] (Mus musculus, L1210).
`N#CC1CN1C(=O)Nc1ccccc1` (stereo not drawn): the IC50 in the assay on L1210 [1] (l1210) stood at 38.4 µM; in the assay on L1210 [2] (l1210), 41.2 µM.
Take `N#CC1CN1C(N)=O` (stereo not drawn): the half-maximal inhibitory concentration (IC50) was above 500 µM in the assay with RPMI-8226; above 500 µM with L1210 [1] (Mus musculus, L1210); above 500 µM with L1210 [2] (Mus musculus, L1210).
With `O=C(Nc1ccccc1)N1CC1`, in the assay on L1210 [2] (l1210), the IC50 is 5.8 µM and 28.4 µM.
`NC(=O)N1CC1C1=NC(C(=O)O)CS1` (stereo not drawn): the IC50 is above 500 µM in the assay on L1210 [1] (Mus musculus, L1210) and above 500 µM with L1210 [2] (Mus musculus, L1210).
